An excerpt weighted towards active compounds, which were near 1.5% of everything screened.
Cneo AK release: causes C. neoformans cell lysis; lysis activity, % at 15 µM; adenylate kinase release luminescence, 4 h; normalised: neutral wells 0, clomiphene wells 100; AID 651654; actives 0.2% (n = 360,000);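 active means mean lysis activity across replicates of at least 80%, whatever share of replicates individually reach that level; inactive means mean lysis activity below 80%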
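Assay system: log-phase C. neoformans yeast / Quantity: yeast cell density of 5 × 10^6 cells/mL / Medium: fresh YPD growth medium / Compound: single dose / Timing: static 4 h at 37 °C with compound, 1 h detection / Measured by: adenylate kinase release luminescence / Read-out: lysis from increased AK signal / Benchmarks: Clomiphene as positive lysis control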
Mot1-301 SUMO: inhibitors of SUMOylation pathway: yeast Mot1-301 growth rescue | S. cerevisiae Mot1-301 growth rescue, ATP luminescence, 38.5C; percent above DMSO median, 100 means doubled | growth rescue, % at 18.8 µM | actives 1% (n = 320,000);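 active means every valid replicate shows activation above 250% relative to neutral control wells; inactive means the rest, any valid replicate at or below 250%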;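 further: OY570 slx delta 5 strain wells were the positive control but not used for scaling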
C2C12 statin: suppressors of simvastatin-induced myotoxicity in C2C12 myotubes; ATP luminescence, 48 h; scaled: DMSO 0, geranylgeraniol control 100; rescue of ATP level, % at 7.49 µM; actives 0.78% (n = 330,000);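 active means mean ATP rescue above about 67%, or every replicate alone reaching that limit, limit read from the data, passing the limit was not always enough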;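 further: myotubes were challenged with 10 µM simvastatin during compound exposure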
Numbers without * were called inactive; . = no result given.

SMILES	Cneo AK release	Mot1-301 SUMO	C2C12 statin
CC(C)[C@H](NS(=O)(=O)c1ccccc1)C(=O)OCC(=O)NC(=O)NC1CCCCC1	1.9	-8.7	113.6*
CC(C)NC(=O)N(C)C[C@@H]1OCCCC[C@H](C)Oc2ccc(NC(=O)Nc3ccc(C(F)(F)F)cc3)cc2C(=O)N([C@H](C)CO)C[C@@H]1C	47.7	.	.
COc1cc(Cl)c(C)cc1NC(=O)COC(=O)c1cnc(C)cn1	2.3	0.8	94.9*
CCCNC(=O)Nc1ccc2c(c1)C(=O)N(C)C[C@H](OC)[C@@H](C)CN(Cc1cncnc1)[C@H](C)CO2	42.7	.	-0.1
O=C(C1CC1)N1CCCCN2[C@@H](CO)[C@@H](c3ccc(-c4ccncc4)cc3)[C@@H]2C1	-3.0	.	.
Cc1cc(=O)oc2c3c(cc(OCC(=O)N4CCC[C@H]4C(=O)O)c12)OC(C)(C)CC3	0.2	298.7	0.0
CC(C)C#Cc1ccc2c(c1)O[C@@H](CN(C)CC1CC1)[C@@H](C)CN([C@@H](C)CO)S2(=O)=O	-0.7	.	8.5
COc1ccc(S(=O)(=O)N2CCN(Cc3ccc(Cl)cc3)CC2)cc1	.	90.5	4.1
COc1ccc(NC(=O)Nc2ccc3c(c2)CC(=O)N([C@@H](C)CO)C[C@@H](C)[C@@H](CN(C)C(=O)Nc2cccc4ccccc24)O3)cc1	2.6	.	-11.8
COc1ccc(NC(=O)CN2c3cccc4cccc(c34)S2(=O)=O)cc1	2.8	12.8	98.7*
N#CCSc1nc2c(cc1C#N)CCCCCC2	2.3	144.7	17.8
C[C@@H]1CCCCO[C@H](CN(C)C)[C@@H](C)CN([C@H](C)CO)C(=O)c2cc(NC(=O)Nc3ccccc3)ccc2O1	.	.	-8.2
Cc1noc(C)c1S(=O)(=O)Nc1ccc2c(c1)C(=O)N([C@H](C)CO)C[C@@H](C)[C@H](CN(C)Cc1ccccc1)OCCCC[C@@H](C)O2	1.2	.	.
C[C@H]1CN([C@@H](C)CO)C(=O)Cc2cc(NC(=O)Cn3cnnn3)ccc2O[C@H]1CN(C)C(=O)Nc1ccc(F)cc1	.	.	14.0
O=c1[nH]ncc(N/N=C\c2cccnc2)c1Cl	.	5.7	.
C[C@@H]1CN([C@@H](C)CO)C(=O)Cc2cc(NC(=O)CCCCCC(=O)Nc3ccccc3N)ccc2O[C@@H]1CN(C)Cc1ccccc1	-1.9	.	42.5
Cc1ccc(C)c(OCCCC(=O)O)c1	2.9	83.2	23.0
CC(C)CN(C(=O)CCC(=O)OCC(=O)N(C)c1ccccc1)c1c(N)n(CC(C)C)c(=O)[nH]c1=O	1.2	514.9*	10.6
NC(=O)NCC#Cc1ccc2c(c1)[C@]1(C(=O)N2)[C@H](C(N)=O)[C@H]2C(=O)O[C@H](c3ccccc3)[C@H](c3ccccc3)N2[C@@H]1c1ccccc1OCCO	96.0*	.	.
Cc1c(C(=O)N2CCN(C)CC2)oc2c1C(=O)CC(C)(C)C2	-0.9	26.3	-4.8
CCOc1c(Br)cc(C(N)=O)cc1OC	0.6	-11.0	2.1
COc1ccc(N=C2S/C(=C\c3cc(C)n(C)c3C)C(=O)N2CC(C)C)cc1	-3.1	416.6	156.2*
CO[C@H]1CN(C)C(=O)c2ccc(NC(=O)C3CC3)cc2OC[C@H](C)N(CC2CC2)C[C@@H]1C	-1.8	.	-10.3
O=C(Nc1ccc(Cl)c(Cl)c1)N[C@H]1CC[C@H](CCn2cc(C3CCCCC3)nn2)O[C@@H]1CO	3.2	.	-6.5
COCC#Cc1cnc2c(c1)C(=O)N([C@H](C)CO)C[C@@H](C)[C@@H](CN(C)C(=O)Nc1ccc(OC)cc1)O2	97.4*	.	-1.4
SMILES	Cneo AK release	Mot1-301 SUMO	C2C12 statin
CCCCS(=O)(=O)C(=C1Nc2ccccc2N1)S(=O)(=O)CCCC	.	-2.4	7.1
Nc1nc(N)c(Cc2ccc(Cl)cc2Cl)c(N)n1	.	-1.1	.
Nc1ccn(CC(=O)NCc2ccccc2)c(=O)n1	-3.8	-6.9	-5.2
Nc1nc2nn(-c3ccccc3)nc2c(=O)[nH]1	-2.8	-9.6	-0.7
Cc1ccc(/C=C/C(=O)NCc2ccncc2)cc1	0.7	22.0	.
COc1ccc(S(=O)(=O)Nc2ccc3c(c2)CC(=O)N([C@H](C)CO)C[C@@H](C)[C@H](CN(C)Cc2ccccc2)O3)cc1	40.7	.	72.5*
C[C@H](CO)N1C[C@H](C)[C@H](CN(C)Cc2ccc(C(=O)Nc3ccccc3N)cc2)Oc2ccc(NC(=O)Cc3cn(C)c4ccccc34)cc2C1=O	-3.5	.	97.5*
COCCOC(=O)N1C(=O)[C@@]2(c3ccccc31)[C@H](c1ccccc1OCCO)N1[C@H](c3ccccc3)[C@H](c3ccccc3)OC(=O)[C@H]1[C@@H]2C(N)=O	-1.0	.	.

From PubChem BioAssay
